The text below walks through data of ChEMBL document CHEMBL4765412, “(±)-trans-2-phenyl-2,3-dihydrobenzofurans as leishmanicidal agents: Synthesis, in vitro evaluation and SAR analysis” (Eur J Med Chem, 2020).

For one series, the system named is Leishmania donovani. In words: Antileishmanial activity against Leishmania donovani MHOM/ET/67/L82 amastigotes assessed as growth inhibition incubated for 70 hrs by resazurin based inverted microscopic analysis. It is filed as functional, organism-based. In short, it runs like this:
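Axenic L. donovani amastigotes (MHOM/ET/67/L82); racemates tested unless stated; miltefosine as positive control. Some values come from a separate run and were rescaled by that run's relative miltefosine IC50.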
(In general: Resazurin is reduced to fluorescent resorufin, in cell work by metabolically active cells.)

Series [1] in a line: Selectivity index, ratio of IC50 for cytotoxicity against rat L6 cells to IC50 for antileishmanial activity against Leishmania donovani MHOM/ET/67/L82 amastigotes. It is filed as toxicity, cell-based. The note with it: for selectivity ratio: read-out: Ratio IC50.
The next series deals with L6. In words: Cytotoxicity against rat L6 cells assessed as reduction in cell viability incubated for 70 hrs by resazurin staining based inverted microscopic analysis. Particulars: L6, 70 h. Put shortly: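 Rat L-6 skeletal myoblast line; racemates tested unless stated.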
The mark [2] stands for this setting: Leishmania donovani, MHOM/ET/67/L82, 70 h.

Molecules are shown by their SMILES. pIC50: −log10 of the molar value.

A word on the pIC50: it is the IC50 on a negative log10 scale, so that one unit is a factor of ten. Regarding `C[C@H]1c2cc(/C=C/C(=O)O)ccc2O[C@@H]1c1ccc(O)cc1` (racemic), the pIC50 with Leishmania donovani (setting [2]) is 5.25; in the series with L6, 4.13. Further, in series [1], the selectivity ratio was found to be 13.1.
For `COc1ccc([C@H]2Oc3ccc(Br)cc3[C@@H]2C)cc1` (racemic) the same measures were 4.50, 4.22 and 1.9.
For `COc1cc([C@H]2Oc3ccc(Br)cc3[C@@H]2CO)cc(Br)c1O` (racemic) the same measures were 4.92, 4.34 and 3.8.
As for `COc1ccc([C@H]2Oc3ccc(/C=C/C(=O)OC(C)(C)C)cc3[C@@H]2CF)cc1OC` (racemic), the figures for the pIC50 with Leishmania donovani (setting [2]) and in the series with L6 were 4.89 and 4.47, respectively. For the same compound, the selectivity ratio in series [1] turned out to be 2.6.
Consider `CCOC(=O)/C=C/c1ccc2c(c1)[C@H](C(=O)OCC)[C@@H](c1ccc(O)cc1)O2` (racemic), for which the negative logarithm of the IC50 (pIC50) in the series on Leishmania donovani (setting [2]) is 5.13; in the series on L6, 4.58. Moreover, in series [1], the selectivity ratio was 3.5.
For `COc1cc([C@H]2Oc3ccc(Cl)cc3[C@@H]2C)ccc1O` (racemic) the same measures were 4.79, 4.26 and 3.4.
Turning to `CC(C)OC(=O)/C=C/c1cc(O)c2c(c1)[C@H](C(=O)OC(C)C)[C@@H](c1ccc(O)c(O)c1)O2`, in the series on Leishmania donovani, the pIC50 was 6.28. The “Ratio IC50” value in series [1] is 19.3.
In the case of `COc1cc([C@H]2Oc3c(OC)cc(/C=C/C(=O)NC(C)C)cc3[C@@H]2C(=O)NC(C)C)ccc1O` (racemic), the pIC50 in the series on Leishmania donovani (setting [2]) was 4.27; with L6, 4.11. In addition, in series [1], the selectivity ratio was 1.4.
`CC(C)(C)OC(=O)/C=C/c1ccc2c(c1)[C@H](C(=O)OC(C)(C)C)[C@@H](c1ccc(OC(C)(C)C)cc1)O2` (racemic): the pIC50 was 4.88 with Leishmania donovani (setting [2]) and 3.69 in the series with L6. For the same compound, in series [1], the selectivity ratio was 15.5.
For `CCOC(=O)/C=C/c1cc(O)c2c(c1)[C@H](C(=O)OCC)[C@@H](c1ccc(O)c(O)c1)O2` (racemic) the same measures were 5.41, 5.00 and 2.6.
For `COc1cc([C@H]2Oc3ccc(Cl)cc3[C@@H]2C)cc(Cl)c1O` (racemic), in that order: 4.87, 4.19 and 4.8.
For `COc1cc([C@H]2Oc3ccc(Br)cc3[C@@H]2C)c(Br)cc1O` (racemic) the same measures were 4.82, 4.74 and 1.2.
With `OC[C@H]1c2cc(-c3ccc(O)cc3)ccc2O[C@@H]1c1ccc(O)cc1` (racemic), the negative-log IC50 (pIC50) is 4.78 in the series with Leishmania donovani (setting [2]) and 4.35 in the series with L6. Also, the selectivity ratio in series [1] worked out at 2.7.
For `COc1cc([C@H]2Oc3ccc(Br)cc3[C@@H]2CO)ccc1O` (racemic) the same measures were 4.52, 4.49 and 1.1.
With `OC[C@H]1c2ccccc2O[C@@H]1c1cc(Br)c(O)c(Br)c1` (racemic), the negative logarithm of the IC50 (pIC50) with Leishmania donovani (setting [2]) was 5.00; with L6, 3.96. The selectivity ratio in series [1] was 10.8.
With `COc1ccc([C@H]2Oc3ccc(Br)cc3[C@@H]2C)cc1Br` (racemic), the values for the pIC50 in the series with Leishmania donovani (setting [2]) and with L6 were 4.53 and 4.40, respectively. The selectivity ratio in series [1] stood at 1.3.
Regarding `O=S(=O)(OC[C@H]1c2ccccc2O[C@@H]1c1ccc(OS(=O)(=O)c2ccccn2)cc1)c1ccccn1` (racemic), the pIC50 with Leishmania donovani (setting [2]) was 5.20; with L6, 3.72. Moreover, the selectivity ratio in series [1] is 29.9.
For `COc1ccc([C@H]2Oc3ccc(/C=C/C(=O)OC(C)(C)C)cc3[C@@H]2C)cc1` (racemic) the same measures were 5.40, 4.40 and 10.
On to `OC[C@H]1c2ccccc2O[C@@H]1c1ccc(O)c(Br)c1` (racemic), for which the values for the pIC50 in the series with Leishmania donovani (setting [2]) and with L6 were 4.36 and 3.94, respectively. In series [1], the selectivity ratio worked out at 2.6.
For `CCCCCCCCOC(=O)/C=C/c1cc(O)c2c(c1)[C@H](C(=O)OCCCCCCCC)[C@@H](c1ccc(O)c(O)c1)O2` (racemic) the same measures were 4.63, 4.72 and 0.8.
For `COc1cc([C@H]2Oc3c(OC)cc(/C=C/CO)cc3[C@@H]2CO)ccc1O` (racemic), in that order: 3.80, 4.13 and 0.5.
For `CC(C)(C)OC(=O)/C=C/c1ccc2c(c1)[C@H](C(=O)OC(C)(C)C)[C@@H](c1ccc(O)cc1)O2` (racemic), in that order: 5.22, 4.88 and 2.2.
On to `CCCCCCCCCCCCCCCCOP(=O)([O-])OCC[N+](C)(C)C` [MILTEFOSINE], for which, in the series on Leishmania donovani (setting [2]), the pIC50 was 6.11.
For the compound `COc1cc([C@H]2Oc3c(OC)cc(/C=C/C(=O)CC(C)C)cc3[C@@H]2C(=O)CC(C)C)ccc1O` (racemic), the negative-log IC50 (pIC50) in the series on Leishmania donovani (setting [2]) was 5.42; in the series on L6, 5.28. For the same compound, the selectivity ratio in series [1] came to 1.4.
On to `CC(C)(C)CC(=O)/C=C/c1cc(O)c2c(c1)[C@H](C(=O)CC(C)(C)C)[C@@H](c1ccc(O)c(O)c1)O2` (racemic), for which the pIC50 in the series with Leishmania donovani (setting [2]) is 5.47; in the series on L6 it was 5.61. Besides, the selectivity ratio in series [1] stood at 0.7.
For `COC(=O)/C=C/c1cc(O)c2c(c1)[C@H](C(=O)OC)[C@@H](c1ccc(O)c(O)c1)O2` (racemic), in that order: 4.90, 6.43 and 0.03.
As to `CC(=O)OC[C@H]1c2cc(Br)ccc2O[C@@H]1c1ccc(O)cc1` (racemic), the results for the pIC50 with Leishmania donovani (setting [2]) and in the series with L6 were 4.86 and 4.26, respectively. Further, the selectivity ratio in series [1] came out at 4.
For `COc1cc(Br)c([C@H]2Oc3ccc(Br)cc3[C@@H]2CO)cc1OC` (racemic), in that order: 4.94, 4.68 and 1.8.
On to `O=Cc1ccc(-c2ccc3c(c2)[C@H](CO)[C@@H](c2ccc(O)cc2)O3)cc1` (racemic), for which the figures for the pIC50 in the series on Leishmania donovani (setting [2]) and with L6 were 4.42 and 4.25, respectively. In series [1], the selectivity ratio worked out at 1.5.
As to `OC[C@H]1c2cc(Br)ccc2O[C@@H]1c1ccc(O)c(O)c1` (racemic), the pIC50 in the series on Leishmania donovani (setting [2]) is 4.75; in the series with L6, 5.41. In addition, in series [1], the selectivity ratio turned out to be 0.2.
In the case of `COc1cc([C@H]2Oc3ccccc3[C@@H]2C)cc(I)c1O` (racemic), the figures for the pIC50 in the series on Leishmania donovani (setting [2]) and with L6 were 4.87 and 4.33, respectively. The selectivity ratio in series [1] was found to be 3.5.
For `CCCCOC(=O)/C=C/c1cc(OC)c2c(c1)[C@H](C(=O)OCCCC)[C@@H](c1ccc(O)c(OC)c1)O2` (racemic) the same measures were 5.51, 5.09 and 2.6.
For `OC[C@H]1c2ccccc2O[C@@H]1c1ccc(O)cc1` (racemic) the same measures were 3.80, 3.66 and 1.4.
For `CCCCOC(=O)/C=C/c1ccc2c(c1)[C@H](C(=O)OCCCC)[C@@H](c1ccc(O)cc1)O2` (racemic), in that order: 4.97, 4.84 and 1.3.
For `COc1cc([C@H]2Oc3ccccc3[C@@H]2C)ccc1O` (racemic), the pIC50 in the series on Leishmania donovani (setting [2]) is 4.23; in the series on L6, 4.07. The selectivity ratio in series [1] is 1.4.
For the compound `CC(C)OC(=O)/C=C/c1cc(O)c2c(c1)[C@@H](C(=O)OC(C)C)[C@H](c1ccc(O)c(O)c1)O2`, the pIC50 with Leishmania donovani (setting [2]) was 6.19; in the series on L6, 4.97. For the same compound, the selectivity ratio in series [1] turned out to be 16.4.
For `OC[C@H]1c2ccccc2O[C@@H]1c1ccccc1Br` (racemic), in that order: 4.66, 4.60 and 1.2.
For `CC(C)(C)OC(=O)/C=C/c1ccc2c(c1)[C@H](CO)[C@@H](c1ccc(O)cc1)O2` (racemic), in that order: 4.77, 4.47 and 2.
Consider `COc1cc([C@H]2Oc3ccccc3[C@@H]2CO)ccc1O` (racemic), for which the negative-log IC50 (pIC50) was 3.73 in the series with Leishmania donovani (setting [2]) and 4.24 with L6. For the same compound, the selectivity ratio in series [1] turned out to be 0.3.
For `OC[C@H]1c2cc(Br)ccc2O[C@@H]1c1ccc(O)c(Br)c1` (racemic), in that order: 4.66, 4.19 and 3.
For `COc1ccc([C@H]2Oc3ccccc3[C@@H]2CO)cc1` (racemic), in that order: 4.15, 4.36 and 0.6.
Consider `COc1cc([C@H]2Oc3ccc(Br)cc3[C@@H]2C)cc(Br)c1O` (racemic), for which the figures for the negative-log IC50 (pIC50) with Leishmania donovani (setting [2]) and with L6 were 4.76 and 4.35, respectively. In addition, the selectivity ratio in series [1] was determined as 2.6.
In the case of `COc1ccc([C@H]2Oc3ccccc3[C@@H]2CO)cc1OC` (racemic), the pIC50 in the series on Leishmania donovani (setting [2]) is 3.87; with L6, 4.27. The selectivity ratio in series [1] came to 0.4.
Consider `COc1ccc([C@H]2Oc3ccccc3[C@@H]2C)cc1` (racemic), for which the pIC50 was 4.00 in the series on Leishmania donovani (setting [2]) and 3.81 in the series with L6. Moreover, the selectivity ratio in series [1] is 1.6.
For `COc1ccc([C@H]2Oc3ccc(C=O)cc3[C@@H]2C)cc1` (racemic), in that order: 4.52, 4.36 and 1.4.
Consider `CCOC(=O)/C=C/c1cc(OC)c2c(c1)[C@H](C(=O)OCC)[C@@H](c1ccc(O)c(OC)c1)O2` (racemic), for which the negative-log IC50 (pIC50) is 5.04 with Leishmania donovani (setting [2]) and 5.35 with L6. Besides, in series [1], the selectivity ratio was 0.5.
As for `COc1ccc([C@H]2Oc3ccc(/C=C/C(C)=O)cc3[C@@H]2C)cc1` (racemic), the pIC50 in the series with Leishmania donovani (setting [2]) is 4.76; in the series on L6 it was 5.03. Further, in series [1], the selectivity ratio worked out at 0.5.
